GASC-1 inh – human JMJD2C demethylase inhibition; Q9H3R0; GST-JMJD2C(1-420) H3K9me3 demethylation, DELFIA europium; inhibition, % at 2.35 µM; hit rate 0.069% among 330,000; AID 2099;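 active = more than half of a compound's replicate wells show inhibition beyond 50%, single wells judged on their own value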;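 also: signal counts dimethyl H3K9 product captured on neutravidin plate; 0% = median of DMSO wells and 100% = 0.3 times that DMSO median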
Arrestin-AP2 inh – inhibitors of human beta-arrestin and AP2 interaction | AID 504490 | FITC-arrestin peptide / GST-AP2 beads, flow cytometry; AP2 beta2 appendage carries R879A mutation | hit rate 0.31% among 340,000 | inhibition, % at 10 µM;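 active = inhibition above a set limit, near 3 SD of compounds lacking own fluorescence, cut at about 54% in these data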;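 also: plate controls were DMSO wells for no effect and 5 µM unlabelled arrestin peptide for full effect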
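Material – GST-tagged AP2 beta2-adaptin appendage (R879A) on 4 µm glutathione beads · Probe or stimulus – fluorescein-tagged arrestin peptide at 50 nM final · Timing – 12 min plus 1 h, RT · Detection – bead flow cytometry, FITC channel · Read-out basis – inhibition as reduced fluorescein signal on beads, percent · Medium – PBS plus Tween 20 (0.05%) and BSA (0.1%)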
LANA-H2A inh – blocks KSHV LANA binding to histone H2A/H2B | Q9QR71 | cell-free LANA-H2A/H2B peptide, fluorescence polarization | inhibition, % (no concentration beside the values) | hit rate 0.6% among 320,000 | AID 2629; in the data active = inhibition mostly above about 10%, no sharp cut-off; inactive = mostly below about 6.7%
DSG3 Ab inh – blocks pemphigus antibody binding to human desmoglein-3. hit rate 0.48% among 310,000. binding (percent of control), % at 10 µM. P32926. AID 588358. DSG3-coupled beads, scFv-anti-DSG3-GFP binding, flow cytometry; stronger effect = lower value;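 active = binding more than 3 SD below its plate's average and above zero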
T cell HTS – T cell immune modulators affecting CD8 T cell-vesicle binding | 2C CD8+ T cell-vesicle binding, flow cytometry; stronger effect = lower value | response (vesicle binding), % at 7 µM | hit rate 0.068% among 330,000 | AID 2052;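 active = response, share of CD8 T cells binding vesicles, and their 90th percentile fluorescence all below set limits, cut at about 80% in these data, passing the limit was not always enough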;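 also: values below 100% mean blocked vesicle binding to the CD8+ T cells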
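Test system: purified 2C TCR transgenic mouse naive CD8+ T cells. Probe or stimulus: QL9-peptide-loaded Drosophila micro-vesicles bearing Ld, ICAM-1 and B7-1. Incubation: binding step 1.5 h, 37 °C, antibody labelling 20 min, ice. Measured by: flow cytometry of vesicle-bound cells.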
HDAC3 inh – blocks human histone deacetylase 3; O15379; recombinant HDAC3, fluorogenic peptide/trypsin coupled, fluorescence; inhibition, % at 8.3 µM; hit rate 0.15% among 320,000; AID 2718; in the data active = inhibition above about 26%, passing the limit was not always enough
Target sequence (O15379 whole entry, looked up): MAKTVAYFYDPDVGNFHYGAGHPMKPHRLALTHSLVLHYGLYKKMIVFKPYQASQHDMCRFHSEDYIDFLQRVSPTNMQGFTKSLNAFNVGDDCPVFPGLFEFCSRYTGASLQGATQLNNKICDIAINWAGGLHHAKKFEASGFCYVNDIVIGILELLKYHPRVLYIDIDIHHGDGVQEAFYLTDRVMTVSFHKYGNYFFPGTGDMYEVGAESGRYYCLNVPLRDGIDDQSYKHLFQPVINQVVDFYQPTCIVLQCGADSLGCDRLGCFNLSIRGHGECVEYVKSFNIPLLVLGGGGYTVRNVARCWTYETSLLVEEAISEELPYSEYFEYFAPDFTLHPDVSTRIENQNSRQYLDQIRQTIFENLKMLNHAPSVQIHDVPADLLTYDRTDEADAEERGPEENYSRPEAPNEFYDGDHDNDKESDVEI
The depositor's hits bear a star; . = not tested or not shown; + = active, no number. Most compounds without a hit are left out; they make up all but 1.6% or so of the library.

SMILES | GASC-1 inh | Arrestin-AP2 inh | LANA-H2A inh | DSG3 Ab inh | T cell HTS | HDAC3 inh
CCOC(=O)C(=NO)C1=CSC2=NNC(C)(C)N12 | . | . | . | 106.5 | . | .
Cc1ccccc1NC(=O)c1cc2ccccc2o1 | -4.9 | 10.2 | -1.3 | 98.6 | 232.5 | 0.2
Cc1ccc(CONC(=O)c2cccc([N+](=O)[O-])c2)cc1 | 44.2 | -10.9 | 6.0 | 93.6 | 246.8 | 1.2
O=C(CSc1ncnc2c1cnn2-c1cccc(Cl)c1)NCC1CCCO1 (stereo not drawn) | -15.0 | 25.2 | 1.9 | 101.0 | 312.7 | -0.4
CCN1C(=O)C(=Cc2cccc(OC)c2Oc2ccc([N+](=O)[O-])cc2[N+](=O)[O-])SC1=S | 5.0 | -3.5 | -8.9 | 103.5 | 12.4 | -3.4
COC(=O)C(C)Sc1nc(NCc2ccccc2)nc(N(C)C)n1 (stereo not drawn) | 0.1 | 2.8 | . | 83.9* | 307.5 | .
Cc1nc2ccccc2n1CCC(=O)O | -1.6 | 11.7 | -4.0 | . | 643.0 | 0.2
O=C(CCCN1C(=O)/C(=C\c2cccs2)SC1=S)Nc1cccnc1 | 2.1 | -7.3 | 2.0 | 95.9 | 276.6 | 3.4
CCSCc1nnc(SCC(=O)Nc2cccc(C(C)=O)c2)n1C | -6.9 | 39.2 | 5.3 | 98.9 | 460.7 | -9.5
Cc1cc(NC(=O)c2cc(-c3ccccc3C)nc3ccccc23)no1 | -2.9 | 4.2 | -0.2 | 97.4 | 81.3 | 1.0
O=C(O)c1c(Cl)cccc1Cl | 7.1 | 3.1 | + | 101.2 | 497.9 | -1.4
Cc1cccc(NS(=O)(=O)c2cccc3nsnc23)c1 | 55.9* | -1.6 | -2.1 | 110.0 | 282.4 | 13.1
O=C(COC(=O)c1cc2ccccc2oc1=O)Nc1cccc(S(=O)(=O)N2CCCCCC2)c1 | -16.5 | 7.8 | -0.6 | 99.8 | 233.5 | -4.0
O=C(Nc1nc(-c2cccnc2)cs1)c1ccc([N+](=O)[O-])cc1 | 16.5 | 6.1 | 7.9 | 29.3* | 80.0 | -2.5
Cc1ccccc1C(=O)OCC(=O)NCC1COc2ccccc2O1 (stereo not drawn) | . | -3.2 | . | 125.9 | . | .
NC(=O)NC(CC(=O)NCCc1ccccn1)c1ccccc1Cl (stereo not drawn) | -10.1 | -59.6 | 15.0* | 114.8 | 450.4 | 0.8
COc1ccc2cc(C#N)c(SCC(=O)N3CC(=O)Nc4ccccc43)nc2c1 | -6.0 | -4.9 | -4.3 | 69.2* | 98.1 | -2.1
O=C(CN1C(=O)c2ccccc2C1=O)NC(Cc1ccccc1)C(=O)O (stereo not drawn) | . | 5.5 | . | 89.0 | . | .
Cc1cc2ncc(-c3ccc(Cl)cc3)c(N)n2n1 | 9.1 | -3.0 | 2.7 | 98.7 | 278.4 | -4.7
C#CCSc1nncn1C(=O)/C=C/c1ccccc1 | 5.3 | . | 2.8 | . | 352.6 | 73.4*
CCOCCCNC(=S)N(CCN(C)C)Cc1cc2cc3c(cc2[nH]c1=O)OCCO3 | -6.5 | 36.0 | 10.4 | 93.9 | 227.4 | 34.8*
COC(=O)c1ccc(COC(=O)c2cc3ccccc3oc2=O)cc1 | 0.2 | 22.8 | 1.7 | 107.5 | 89.3 | -8.2
COc1ccc(NC(=O)Nc2cc(C)ccn2)cc1 | . | 0.3 | . | 96.1 | . | .
Cc1cc(C)nc(SCc2ccc(C(=O)N/N=C/c3ccc(C(=O)O)cc3)cc2)n1 | 10.0 | 6.6 | 0.5 | 27.4* | 272.1 | 2.3
O=S(=O)(NC1CCC(NS(=O)(=O)c2c(F)cccc2F)CC1)c1ccc2c(c1)OCCO2 (stereo not drawn) | 3.4 | 5.8 | 3.0 | 107.8 | 770.4 | 3.0
SMILES | GASC-1 inh | Arrestin-AP2 inh | LANA-H2A inh | DSG3 Ab inh | T cell HTS | HDAC3 inh
O=C(COC(=O)c1ccc(S(=O)(=O)N2CCc3ccccc3C2)cc1)NC1CCS(=O)(=O)C1 (stereo not drawn) | -6.0 | 16.4 | 4.9 | 67.5* | 265.0 | -0.1
COc1ccc(-c2sc3ccc(N4CCOCC4)cc3c2-c2ccc(O)cc2)cc1 | 2.9 | 6.3 | -1.1 | 104.5 | 544.7 | -3.5
CCC(=O)N1CCN(c2ccc(NC(=S)NC(=O)c3cc4ccccc4o3)cc2)CC1 | 2.0 | -0.5 | 93.6* | 93.9 | 321.1 | 0.1
CC(C(=O)Nc1ccc(F)c(F)c1F)N(C)CCOc1ccccc1 (stereo not drawn) | -28.9 | -0.8 | 10.9* | 113.7 | 344.0 | 7.8
O=C1c2cccc3c(N4CCCCC4)ccc(c23)C(=O)N1c1ccccn1 | -0.7 | -3.6 | 31.8* | 104.5 | 255.1 | -4.0
Cc1cc(C)cc(NC(=O)N2CCCN(c3ncccc3[N+](=O)[O-])CC2)c1 | 1.3 | 38.3 | 14.1* | 109.0 | 533.4 | -3.5
Cn1[nH]c(-c2ccccc2)c(/C=N/O)c1=O | 6.8 | -17.7 | 29.3* | . | 359.6 | -10.5
O=C(NC(=S)Nc1cccc2ncccc12)c1ccco1 | 4.7 | -16.2 | 3.2 | 107.4 | 228.0 | -5.9
NC(=O)NC(=O)CC1S/C(=N/N=C/c2ccccc2)NC1=O (stereo not drawn) | -1.6 | 10.2 | 1.8 | 121.2 | 101.9 | 7.2
Cc1ccc(Nc2c(-c3ccco3)nc3nc(C)cc(C)n23)cc1 | 7.3 | 5.3 | 21.2* | 139.4 | 218.8 | 5.1
O=C(Nc1nc2c(s1)CCCC2)C1COc2ccccc2O1 (stereo not drawn) | -0.6 | 15.8 | -3.3 | 96.7 | 38.2* | 5.5
O=C(N/N=C1\CCCc2c1[nH]c1ccc(Cl)cc21)c1ccncc1 | 7.0 | 8.9 | 43.7* | 101.1 | 141.7 | -3.1
COc1c(C(=O)Nc2nccs2)ccc2ccccc12 | -5.8 | 42.4 | 1.1 | 125.9 | 263.1 | -0.5
COc1ccc(C2CC(=O)C=C3c4ccc(OC)cc4CCC32)cc1 (stereo not drawn) | . | . | . | 84.0* | . | .
O=S(=O)(c1ccc2c(c1)OCCO2)C1CCC(S(=O)(=O)c2c(F)cccc2F)CC1 (stereo not drawn) | . | 8.4 | 4.5 | 98.5 | 401.0 | 40.2*
